Experimental data reported in ChEMBL document CHEMBL2385052, “Identification of the fused bicyclic 4-amino-2-phenylpyrimidine derivatives as novel and potent PDE4 inhibitors” (Bioorg Med Chem Lett, 2013).
The source made the active and inactive calls. The rule behind the calls is not given here.

Assays:
[1] = Antiinflammatory activity in Balb/c mouse splenocytes assessed as LPS-induced TNF-alpha production after 18 to 24 hrs by AlphaLISA; assay type: functional, cell-based; details: Splenocyte
[2] = molecular target: T1, 3',5'-cyclic-AMP phosphodiesterase 4B (Homo sapiens, UniProt Q07343); experiment: Inhibition of human recombinant PDE4B (152 to 564 amino acids) using cAMP as substrate after 30 mins by plate reader analysis
T1 sequence (Q07343 whole entry, the tested form may be a part): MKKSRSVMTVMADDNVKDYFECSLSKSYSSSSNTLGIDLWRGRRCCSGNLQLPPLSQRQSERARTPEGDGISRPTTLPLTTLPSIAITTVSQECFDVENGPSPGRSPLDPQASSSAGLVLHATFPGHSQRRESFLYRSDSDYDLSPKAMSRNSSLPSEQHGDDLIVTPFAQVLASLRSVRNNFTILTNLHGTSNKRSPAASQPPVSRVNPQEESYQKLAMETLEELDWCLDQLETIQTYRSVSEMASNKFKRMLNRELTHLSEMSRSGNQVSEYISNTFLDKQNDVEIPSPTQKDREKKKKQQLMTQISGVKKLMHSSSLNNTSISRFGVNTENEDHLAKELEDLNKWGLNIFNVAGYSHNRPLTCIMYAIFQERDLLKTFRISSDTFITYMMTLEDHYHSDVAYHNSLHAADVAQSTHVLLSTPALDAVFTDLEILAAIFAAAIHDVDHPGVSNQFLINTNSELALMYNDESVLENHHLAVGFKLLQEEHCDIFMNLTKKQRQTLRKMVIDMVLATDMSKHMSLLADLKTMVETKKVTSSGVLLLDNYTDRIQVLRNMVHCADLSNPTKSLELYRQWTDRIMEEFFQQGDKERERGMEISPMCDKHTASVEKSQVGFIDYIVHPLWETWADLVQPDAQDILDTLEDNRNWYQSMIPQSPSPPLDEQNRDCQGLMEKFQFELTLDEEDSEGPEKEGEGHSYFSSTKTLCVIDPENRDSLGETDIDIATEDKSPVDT

[3] = Permeability of the compound at pH 7.4 after 4 hrs by PAMPA; assay type: ADME; details: read-out: permeability
How it was run: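 Passive membrane permeability was measured by PAMPA at pH 7.4. The effective permeability coefficient Pe is reported in 10^-6 cm/sec.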

[4] = Octanol-phosphate buffer partition coefficient, log D of the compound at pH 7.4 after 12 hrs by shake flask method; assay type: physicochemical
[5] = molecular target: T1, 3',5'-cyclic-AMP phosphodiesterase 4B; experiment: Inhibition of human recombinant PDE4B (152 to 564) using cAMP as substrate at 10 uM after 30 mins by plate reader analysis
[6] = system: Mus musculus; experiment: Antiinflammatory activity in ip dosed BALB/c mouse assessed as inhibition of LPS-induced pulmonary neutrophilia administered 30 mins prior to LPS challenge measured after 4 to 5 hrs; assay type: functional; details: for ED50: read-out: ID50 (the source's name)

IC50 [1] [nM] | IC50 [2] [nM] | Compound | also measured
8.5 | 11 | CC(C)(C)NC(=O)Cc1ccc(Nc2nc(-c3ccccc3)nc3c2S(=O)(=O)CCC3)cc1 | –
– | 2200 | O=C(O)Cc1ccc(Nc2nc(-c3ccccc3)nc3c2COC3)cc1 | –
90 | 29 | O=C(O)Cc1ccc(Nc2nc(-c3ccccc3)nc3c2SCCC3)cc1 | Papp at 4 h [3]: 15.5 ×10⁻⁶ cm/s; logD at 12 h [4]: 1.4
> 10000 | 28 | O=C(O)Cc1ccc(Nc2nc(-c3ccccc3)nc3c2CCS(=O)(=O)C3)cc1 | Papp at 4 h [3]: < 2 ×10⁻⁶ cm/s; logD at 12 h [4]: -0.45
220 | 29 | O=C(O)Cc1ccc(Nc2nc(-c3ccccc3)nc3c2CSC3)cc1 | Papp at 4 h [3]: 13.3 ×10⁻⁶ cm/s; logD at 12 h [4]: 1.3
1.2 | – | O=C(Nc1c(Cl)cncc1Cl)c1ccc(OC(F)F)c(OCC2CC2)c1 [ROFLUMILAST] | –
18 | 43 | O=C(Cc1ccc(Nc2nc(-c3ccccc3)nc3c2S(=O)(=O)CCC3)cc1)Nc1ccccc1 | –
– | 430 | O=C(O)Cc1ccc(Nc2nc(-c3ccccc3)nc3c2CCCC3)cc1 | –
– | – | O=C(O)Cc1ccc(Nc2nc(-c3ccccc3)nc3c2CCCCC3)cc1 | inhibition [5]: 35%
390 | 25 | O=C(O)Cc1ccc(Nc2nc(-c3ccccc3)nc3c2S(=O)(=O)CCC3)cc1 | Papp at 4 h [3]: 5.8 ×10⁻⁶ cm/s; logD at 12 h [4]: 0.43
– | 190 | O=C(O)CC1CCN(c2nc(-c3ccccc3)nc3c2CS(=O)(=O)C3)CC1 | –
13 | 22 | CCCCNC(=O)Cc1ccc(Nc2nc(-c3ccccc3)nc3c2S(=O)(=O)CCC3)cc1 | ED50 [6]: 23 mg/kg
0.8 | 4.7 | CC(C)(C)CNC(=O)Cc1ccc(Nc2nc(-c3ccccc3)nc3c2S(=O)(=O)CCC3)cc1 | Activity [6]: inactive
– | 2500 | O=C(O)Cc1cccc(Nc2nc(-c3ccccc3)nc3c2CS(=O)(=O)C3)c1 | –
– | 7900 | O=C(O)Cc1ccc(Nc2nc(-c3ccccc3)nc3c2CS(=O)(=O)CC3)cc1 | –
– | 5000 | O=C(O)CN1CCN(c2nc(-c3ccccc3)nc3c2CS(=O)(=O)C3)CC1 | –
– | 800 | O=C(O)CCc1ccc(Nc2nc(-c3ccccc3)nc3c2CS(=O)(=O)C3)cc1 | –
35 | 27 | CNC(=O)Cc1ccc(Nc2nc(-c3ccccc3)nc3c2S(=O)(=O)CCC3)cc1 | –
970 | 140 | O=C(O)Cc1ccc(Nc2nc(-c3ccccc3)nc3c2CS(=O)(=O)C3)cc1 | Papp at 4 h [3]: < 2 ×10⁻⁶ cm/s; logD at 12 h [4]: 0.016
4.7 | 6.6 | CC(C)CNC(=O)Cc1ccc(Nc2nc(-c3ccccc3)nc3c2S(=O)(=O)CCC3)cc1 | –
– | 480 | O=C(O)Cc1ccc(Nc2nc(-c3ccccc3)nc3ccccc23)cc1 | –
– | 230 | O=C(O)Cc1ccc(Nc2nc(-c3ccccc3)nc3sccc23)cc1 | –
8.5 | 16 | NC(=O)Cc1ccc(Nc2nc(-c3ccccc3)nc3c2S(=O)(=O)CCC3)cc1 | Papp at 4 h [3]: > 50 ×10⁻⁶ cm/s; logD at 12 h [4]: 2.9
– | 150 | O=C(O)CC1CCN(c2nc(-c3ccccc3)nc3c2CSC3)CC1 | –
17 | 33 | CN(C)C(=O)Cc1ccc(Nc2nc(-c3ccccc3)nc3c2S(=O)(=O)CCC3)cc1 | –
– | 610 | O=C(O)Cc1ccc(Nc2nc(-c3ccccc3)nc3c2CCC3)cc1 | –
> 10000 | 280 | O=C(O)Cc1ccc(Nc2nc(-c3ccccc3)nc3c2S(=O)(=O)CC3)cc1 | –
– | 3000 | O=C(O)CN1CCC(Nc2nc(-c3ccccc3)nc3c2CS(=O)(=O)C3)CC1 | –
– | – | O=C(O)Cc1ccc(Nc2nc(-c3ccccc3)nc3ncccc23)cc1 | inhibition [5]: 14%
9.8 | 7.5 | CCCNC(=O)Cc1ccc(Nc2nc(-c3ccccc3)nc3c2S(=O)(=O)CCC3)cc1 | ED50 [6]: 18 mg/kg
